Key:
Format in all cases: functional
[1] = tested on: Semliki Forest virus; test: Effect of compound on forest virus infection in mice, Mean survival time through 21 days at 100 mg/kg dose
How it was run: (§1)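 Female Swiss Webster mice, about 20 g, received test compound intraperitoneally in aqueous 2% sodium bicarbonate. The daily dose was split into two halves given 24 h and 18 h before lethal Semliki Forest virus inoculation. Placebo mice got 2% sodium bicarbonate alone (0.1 mL/injection). The read-outs were survivors per group and mean survival time with standard deviation.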

[2] = tested on: Semliki Forest virus; test: Effect of compound on forest virus infection in mice, Mean survival time through 21 days at 200 mg/kg dose; how it was run: as §1
[3] = tested on: Semliki Forest virus; test: Effect of compound on forest virus infection in mice at the dose of 100 mg/kg; tested over 12 mice; how it was run: as §1
[4] = tested on: Semliki Forest virus; test: Effect of compound on forest virus infection in mice at the dose of 200 mg/kg; tested over 12 mice; how it was run: as §1
[5] = tested on: Mus musculus; test: In vivo effect of Guanosines on murine NK cell activity at E:T ratio of 50:1
How it was run: (§2)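 Mice dosed ip with 150 mg/kg in 2% aqueous sodium bicarbonate, split as 75 mg/kg b.i.d. for 1 day; controls got 2% sodium bicarbonate alone; groups of two. Spleens taken after 24 h; splenocytes tested ex vivo against 51Cr-labelled YAC-1 T-cell lymphoma targets in a 4 h 51Cr release assay, in triplicate, at two effector:target ratios.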

[6] = tested on: Semliki Forest virus; test: Effect of compound on forest virus infection in mice at the dose of 100 mg/kg; Tested over 12 mice; how it was run: as §1
[7] = tested on: Semliki Forest virus; test: Effect of compound on forest virus infection in mice at the dose of 200 mg/kg; Tested over 12 mice; how it was run: as §1
[8] = tested on: Mus musculus; test: In vivo effect of Guanosines on murine NK cell activity at E:T ratio of 100:1; how it was run: as §2
[9] = tested on: Mus musculus; test: In vivo effect of Guanosines on murin NK cell activity at E:T ratio of 100:1; how it was run: as §2
[10] = tested on: Semliki Forest virus; test: Effect of compound on forest virus infection in mice at the dose of 200 mg/kg; tested over 11 mice; how it was run: as §1

| SMILES | Mean survival time [1] [days] | Mean survival time [2] [days] | Survivors / total [3] | Survivors / total [4] | Cytotoxicity [5] [%] | Survivors / total [6] | Survivors / total [7] | Cytotoxicity [8] [%] | Cytotoxicity [9] [%] | Survivors / total [10] |
| --- | --- | --- | --- | --- | --- | --- | --- | --- | --- | --- |
| Nc1nc2c(c(C(=O)O)nn2C2O[C@H](CO)[C@@H](O)[C@H]2O)c(=O)[nH]1 (stereo partly drawn) | 6 | 6.3 | 1 | 3 |  |  |  |  |  |  |
| Nc1nc2c(cnn2C2O[C@H](CO)[C@@H](O)[C@H]2O)c(=O)[nH]1 (stereo partly drawn) | 9 | > 21 |  |  | 26.9 | 9 | 12 | 41.1 |  |  |
| Nc1nc2c(c(Br)nn2C2O[C@H](CO)[C@@H](O)[C@H]2O)c(=O)[nH]1 (stereo partly drawn) | 9 | 9 |  |  | 24.4 | 11 | 11 |  | 33.2 |  |
| Cc1nn(C2O[C@H](CO)[C@@H](O)[C@H]2O)c2nc(N)[nH]c(=O)c12 (stereo partly drawn) | 8 | 6.4 | 8 |  | 17 |  |  | 29.7 |  | 6 |
| Nc1nc2c(c(N)nn2C2O[C@H](CO)[C@@H](O)[C@H]2O)c(=O)[nH]1 (stereo partly drawn) | 6.2 | 6.8 |  |  | 16.8 | 1 | 3 | 25 |  |  |
| COc1nn(C2O[C@H](CO)[C@@H](O)[C@H]2O)c2nc(N)[nH]c(=O)c12 (stereo partly drawn) | 7.8 | 8.6 |  | 2 |  | 2 |  |  |  |  |
| Nc1nc2c(c(=O)[nH]1)c(=O)[nH]n2C1O[C@H](CO)[C@@H](O)[C@H]1O (stereo partly drawn) | 7 | 6.9 |  | 0% |  |  |  |  |  |  |
| N=c1[nH]c(=O)c2c(-c3ccccc3)nn(C3O[C@H](CO)[C@@H](O)[C@H]3O)c2[nH]1 (stereo partly drawn) | 6 | 7.2 | 1 | 0 |  |  |  |  |  |  |
| Nc1nc(=O)c2sc(=O)n([C@@H]3O[C@H](CO)[C@@H](O)[C@H]3O)c2[nH]1 [ISATORIBINE] | 11.5 | >21 |  |  |  | 10 | 12 |  |  |  |

— ChEMBL document CHEMBL1124872, “Guanosine analogues. Synthesis of nucleosides of certain 3-substituted 6-aminopyrazolo[3,4-d]pyrimidin-4(5H)-ones as potential immunotherapeutic agents” (1990)
